An excerpt weighted towards active compounds, which were near 2.6% of everything screened.
PAD4 inh – blocks human protein arginine deiminase 4 | Q9UM07 | recombinant PAD4, RCA probe fluorescence polarization | inhibition, % at 6.36 µM | 330,000 tested, 0.41% active | AID 485272;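 active = percent inhibition above a cutoff equal to the mean of all tested compounds plus 3 SD, cut at about 15% in these data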;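 also: 0% = PAD4 with RCA probe and DMSO and 100% = probe without PAD4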
Apaf-1 inh – blocks human Apaf-1 apoptosome activity; reconstituted apoptosome caspase-3 activity, DEVD-Rh110 fluorescence; 330,000 tested, 0.71% active; O14727; inhibition, % at 20 µM; active = inhibition of at least 40% at 20 µM;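 also: plate controls were DMSO wells for no effect and DEVD-CHO caspase inhibitor wells for full effect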
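Material: reconstituted apoptosome with Apaf-1, cytochrome c, caspase-9, procaspase-3, dATP. Technique: Rh110 fluorescence intensity. Buffer or medium: pH 7.5 Hepes buffer with CHAPS, BSA, DTT. Times: 30 min plus 50 min, RT.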
TDP2 inh – blocks human TDP2 phosphodiesterase activity; 370,000 tested, 0.34% active; inhibition, % at 12.8 µM; recombinant TDP2, T5PNP hydrolysis, p-nitrophenol absorbance 415 nm; O95551;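 active = inhibition above the mean of all tested compounds plus 3 SD, set per campaign, cut at about 25% in these data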;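 also: 0% = DMSO with enzyme and 100% = buffer with substrate but no TDP2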
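Test system: human TDP2 enzyme; Input: 120 nM TDP2 per well; Buffer or medium: Mg2+-containing Tris-HCl buffer, pH 7.5; Reagent: 5 mM T5PNP; Dosing: 12.8 µM single point, 1% DMSO; Incubation: reaction 2 h, 37 °C; Detection: p-Nitrophenol epi absorbance; Read-out: % inhibition relative to enzyme-containing and enzyme-free wells; Replicates: single well per compound.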
PRMT1 inh – blocks human protein arginine methyltransferase 1; Q99873; recombinant PRMT1, activity-based probe fluorescence polarization; inhibition, % at 2.79 µM; 370,000 tested, 1.3% active;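 active = inhibition above about 21% made by adding two undisclosed values, limit read from the data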
GSTO1 counter – GSTO1 inhibition, counter-screen for RBBP9 inhibitors; inhibition, % at 5.96 µM; P78417; recombinant GSTO1, activity-based probe fluorescence polarization; 300,000 tested, 1.1% active;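 active = inhibition above the campaign mean inhibition plus 3 SD, cut at about 35% in these data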;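 also: 0% = GSTO1-1 with DMSO and 100% = wells lacking GSTO1-1 enzyme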
PRMT1 confirm – confirmation of human PRMT1 inhibitors. shares compounds with PRMT1 inh. recombinant His-PRMT1, activity-based probe fluorescence polarization. inhibition, % at 2.79 µM. 3,300 tested, 42% active;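 active = mean inhibition across replicates above the hit cutoff derived for the earlier primary screen, cut at about 22% in these data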
An asterisk follows results filed as active; x = not tested or not shown.

SMILES	PAD4 inh	Apaf-1 inh	TDP2 inh	PRMT1 inh	GSTO1 counter	PRMT1 confirm
C/C(=N/NC(=O)CNc1ccc(Cl)cc1C)c1ccc(C)cc1	-8.6	-7.5	4.3	-2.7	1.9	x
O=C(O)CC(SCC(=O)Nc1ccc(S(=O)(=O)N2CCCC2)cc1)C(=O)O (centres undefined)	2.3	3.2	1.5	45.2*	3.1	38.8*
CCOC(=O)[C@]12CCCCC/C=C\1N(CCc1ccc(Cl)cc1)C(=O)[C@H]2CC(=O)NCCCN1CCCC1=O	x	x	9.2	-0.1	x	x
COC(=O)[C@]12C[C@H](CC(=O)NCCc3ccccc3OC)C(=O)N(Cc3cccc4ccccc34)C1=C[C@H](C(C)C)O[C@@H]2C1CC1	x	x	-8.4	-3.6	x	x
O=C(c1ccco1)N1CCN(C(=O)c2ccc(-c3ccc([N+](=O)[O-])cc3)o2)CC1	-10.1	7.5	-8.3	30.2*	x	27.1*
Nc1[nH]c2cc(Cl)ccc2c1C(=O)NCCc1ccc(Cl)cc1	x	x	0.2	1.9	x	x
CCNC(=S)N1CCN(Cc2ccccc2)CC1	5.2	1.8	7.8	-3.9	11.9	x
COc1cc(NC(=O)c2c(F)c(F)c(OC)c(F)c2F)ccc1NC(=O)c1cccs1	-2.9	9.5	-8.7	3.3	-7.2	x
Cc1ccc(Cl)cc1N1C(=O)CC(Sc2ccccc2N)C1=O (centres undefined)	x	x	2.9	-3.5	x	x
COc1ccccc1N1C(=O)Cc2ccccc2C1=O	-5.4	39.3	-2.6	5.5	13.2	x
CCCOC(=O)C1=C(C)N(C)C(=O)NC1c1cc2c(cc1[N+](=O)[O-])OCO2 (centres undefined)	0.9	21.2	10.2	26.9*	18.6	22.0*
COc1ccc(OC)c(NC(=O)CSc2nncc3ccc(OC)c(OC)c23)c1	-0.2	11.0	-15.8	55.5*	10.4	3.7
O=C(CSc1nc(O)c(Cc2ccccc2)c(=O)[nH]1)c1ccccc1	-3.6	-18.1	-11.1	47.4*	6.4	34.0*
CS(=O)(=O)c1cc([N+](=O)[O-])c(Sc2nc3ccccc3[nH]2)c([N+](=O)[O-])c1	2.7	1.0	8.8	55.9*	29.4	70.2*
CCNc1ccc(C(=O)OCC(=O)c2cc(C)n(Cc3ccc4c(c3)OCO4)c2C)cc1[N+](=O)[O-]	-0.3	11.4	-1.8	1.6	-0.3	x
CC(C)C1CC(N(C)C)=CC(=S)N1 (centres undefined)	x	x	5.5	35.2*	x	1.1
CCN1C(=O)/C(=C/C=C2/Sc3ccc4ccccc4c3N2CCO)SC1=S	-61.6	-4.3	-1.9	43.9*	-13.2	-2.9
N#Cc1c(-c2cccnc2)c2c([nH]c1=S)CCCC2	-3.7	1.6	-5.5	44.5*	12.3	31.5*
C=CCNC(=O)CN(C(=O)c1ccncn1)c1cccc(Br)c1	x	x	-11.3	-1.7	x	x
C=CCN1C(=O)[C@@H](CC(=O)NCCc2ccccc2OC)[C@]2(C(=O)OCC)CCCCC/C=C/12	x	x	6.7	0.5	x	x
C=C1C(=O)C23C(O)C1CCC2C12CCCC(C)(COC(C)=O)C1C(O)C3(O)OC2 (centres undefined)	x	x	2.4	30.9*	x	32.5*
C[C@H](O)[C@@H]1CN2CCc3c([nH]c4c(-c5ccc6c(c5)OCO6)cccc34)[C@@H]2C[C@@H]1N(C)C(=O)NC1CCCCC1	x	x	-6.3	3.2	x	x
CCNc1nc(NC(C)(C)C)nc(N2CCCC2)n1	-0.2	12.4	1.9	31.7*	-2.8	2.8
CCCN1CNC(=S)N(CC2CCCO2)C1 (centres undefined)	-6.0	-1.8	-4.1	66.5*	-3.5	-4.2
CCCCn1c(CNC(C)=O)nc2ccccc21	4.2	1.5	5.0	-3.2	5.0	x
SMILES	PAD4 inh	Apaf-1 inh	TDP2 inh	PRMT1 inh	GSTO1 counter	PRMT1 confirm
COC(=O)[C@H](C(C)C)N(Cc1cn(Cc2ccccc2)nn1)S(=O)(=O)c1ccccc1Br	x	x	-0.4	-1.7	x	x
O=C(N1CCCC1)n1ncc(-c2ccc(-c3ccccc3)cc2)n1	x	x	8.3	2.2	x	x
CCOc1cccc(N2C(=O)CC(N3CCC(C(N)=O)(N4CCCCC4)CC3)C2=O)c1 (centres undefined)	-1.4	-5.8	-12.5	40.3*	-4.0	-0.3
COc1cccc(NC(=O)C2CC(=O)n3cnnc3S2)c1 (centres undefined)	-2.2	14.0	-0.4	78.8*	1.9	61.1*
COC(=O)C1CCN(C2CC(=O)N(c3cc(C)cc(C)c3)C2=O)CC1 (centres undefined)	-0.5	0.0	-8.0	56.8*	6.7	-2.4
CCN(CC)c1ccc(/C=C(/C#N)c2nc3ccc(C)cc3[nH]2)c(OC(C)C)c1	-12.5	15.0	-7.0	48.3*	-6.8	53.1*
CC(=O)c1cc(NC(=O)c2ccc(C)cc2)c(=O)oc1C	0.8	7.9	-0.4	32.9*	6.4	-6.1
O=C(O)/C=C/C(=O)c1ccc2c(c1)CCc1ccccc1-2	5.2	-1.4	-3.3	56.2*	3.7	72.4*
Cn1c(SCn2nnc3ccccc3c2=O)nc2ccccc2c1=O	-0.8	12.2	x	x	-2.6	x
CN1c2ccsc2/C(=N/Nc2ccccc2)CS1(=O)=O	-6.1	14.9	3.0	38.0*	12.9	0.5
O=C(NNc1nc2cc3c(cc2s1)OCO3)c1cccc(F)c1	1.0	4.1	-1.5	32.8*	-0.8	10.7
CC(=O)N1CCN(c2nnc(-c3ccccc3)c3ccccc23)CC1	3.8	0.5	-2.0	-3.3	-3.1	x
COc1ccccc1C(=O)Oc1ccc2c(c1)O/C(=C\c1ccncc1)C2=O	1.3	6.0	-1.8	38.2*	-0.3	12.9
Fc1ccc2cnc(-c3ccsc3)cc2c1	x	x	-0.7	-1.2	x	x
COc1cccc2c(SCC(=O)N/N=C/c3ccc(O)cc3O)cc(C)nc12	x	-3.5	-6.2	46.4*	x	-0.4
COc1ccccc1NC(=O)c1c(NC(=O)CCC(=O)O)sc2c1CCCCC2	-5.5	-7.2	0.8	31.8*	7.7	-0.8
COc1ccc2[nH]c(=O)c(CNc3ccccc3)cc2c1	0.2	29.4	-0.8	25.3*	6.8	1.5
Cc1cc(C)c2c(=O)n(CC(=O)N3CCC(N4CCCCC4)CC3)sc2n1	-2.0	1.6	-15.7	78.4*	9.5	4.4
C[C@@H]1OCN(C)[C@H]2C[C@H]3c4[nH]c5cccc(-c6ccc7c(c6)OCO7)c5c4CCN3C[C@@H]12	x	x	-10.2	0.1	x	x
CC(=O)Nc1nc(=O)c2ccccc2s1	4.5	-12.7	-5.0	44.5*	5.1	33.4*
O=C(O)c1ccc(N/N=C/c2cn(Cc3ccccc3F)c3ccccc23)cc1	-4.1	-6.8	1.5	17.8	26.1	x
COC(=O)[C@]12C[C@H](CC(=O)NCc3cccc4ccccc34)C(=O)N(Cc3ccc(Cl)cc3Cl)C1=C[C@H](COCc1ccccc1)O[C@@H]2C	x	x	1.2	68.4*	x	0.9
CCCN(CCC)S(=O)(=O)c1ccc(C(=O)NCc2n[nH]c(=S)n2-c2ccc(Cl)c(Cl)c2)cc1	-0.2	13.0	-4.8	29.5*	-0.4	14.4

Source: PubChem BioAssay
